Experiments:
[1] = target: Potassium-transporting ATPase (Sus scrofa, UniProt P19156); test: Inhibition of K+ stimulated gastric ATPase activity; assay type: tissue-based, Stomach
Procedure, shortened: (§1)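 K+-stimulated ATPase activity measured in a lyophilized gastric vesicle preparation at pH 7; enzyme concentration estimated at around 2 nM from 32P-ATP binding.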

[2] = target: T1, Potassium-transporting ATPase (Rattus norvegicus) (UniProt P09626+P18598); test: Inhibition of pentagastrin stimulated gastric acid secretion in anesthetized rat at 10 uM/kg; assay type: functional; conditions: Stomach; 10 umol/kg
Procedure, shortened: (§2)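 Anaesthetized rat with lumen-perfused stomach; acid secretion induced by pentagastrin; compound given intravenously; inhibition of acid output recorded.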

Rattus norvegicus [3] = test: Inhibition of pentagastrin stimulated gastric acid secretion in anesthetized rat on iv administration of the compound.; assay type: functional; conditions: Stomach; procedure, shortened: as §2
Rattus norvegicus [4] = test: Inhibition of pentagastrin stimulated gastric acid secretion in anesthetized rat at 10 uM, on iv administration of the compound.; assay type: functional, Stomach; procedure, shortened: as §2
[5] = target: T2, Potassium-transporting ATPase (Sus scrofa) (UniProt P18434+P19156); test: Inhibition of K+ stimulated gastric ATPase activity at 100 uM; assay type: tissue-based; conditions: Stomach; procedure, shortened: as §1
[6] = target: T1, Potassium-transporting ATPase (Rattus norvegicus); test: Inhibition of pentagastrin stimulated gastric acid secretion in anesthetized rat 10 uM/kg, on iv administration of the compound.; assay type: functional, organism-based; conditions: Stomach; procedure, shortened: as §2
Canis familiaris [7] = test: % inhibition of Histamine-stimulated gastric acid secretion in Heidenhain pouch dog at1uM/kg, on iv administration of the compound.; assay type: functional, Canis lupus familiaris, Stomach
Canis familiaris [8] = test: % inhibition of Histamine-stimulated gastric acid secretion in Heidenhain pouch dog at 4 uM/kg, on peroral administration of the compound.; assay type: functional, Canis lupus familiaris, Stomach
Procedure, shortened: (§3)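 Heidenhain pouch dogs with histamine-stimulated acid secretion; compound given orally as a dry powder in a hard gelatin capsule; inhibition of acid secretion measured.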

Rattus norvegicus [9] = test: Inhibition of pentagastrin stimulated gastric acid secretion in anesthetized rat on 10 uM/kg, iv administration of the compound.; assay type: functional, Stomach; procedure, shortened: as §2
Rattus norvegicus [10] = test: Inhibition of pentagastrin stimulated gastric acid secretion in anesthetized rat at 10 uM/kg, on iv administration of the compound.; assay type: functional, Stomach; procedure, shortened: as §2
Canis familiaris [11] = test: % inhibition of Histamine-stimulated gastric acid secretion in Heidenhain pouch dog at 1 uM/kg, on peroral administration of the compound.; assay type: functional, Canis lupus familiaris, Stomach; conditions: in the assay text read “on iv administration” for “on peroral administration”
[12] = target: T2, Potassium-transporting ATPase (Sus scrofa); test: Inhibition of K+ stimulated gastric ATPase activity at 100 uM[…]; assay type: tissue-based; conditions: Stomach
Canis familiaris [13] = test: % inhibition of Histamine-stimulated gastric acid secretion in Heidenhain pouch dog 4 uM/kg, on peroral administration of the compound.; assay type: functional, Canis lupus familiaris, Stomach; procedure, shortened: as §3
Canis familiaris [14] = test: % inhibition of Histamine-stimulated gastric acid secretion in Heidenhain pouch dog 1 uM/kg, on iv administration of the compound.; assay type: functional, Canis lupus familiaris, Stomach
Canis familiaris [15] = test: % inhibition of Histamine-stimulated gastric acid secretion in Heidenhain pouch dog at 1 umol/kg on iv administration of the compound.; assay type: functional; conditions: Canis lupus familiaris, Stomach

Chain of Potassium-transporting ATPase (P18434 whole entry): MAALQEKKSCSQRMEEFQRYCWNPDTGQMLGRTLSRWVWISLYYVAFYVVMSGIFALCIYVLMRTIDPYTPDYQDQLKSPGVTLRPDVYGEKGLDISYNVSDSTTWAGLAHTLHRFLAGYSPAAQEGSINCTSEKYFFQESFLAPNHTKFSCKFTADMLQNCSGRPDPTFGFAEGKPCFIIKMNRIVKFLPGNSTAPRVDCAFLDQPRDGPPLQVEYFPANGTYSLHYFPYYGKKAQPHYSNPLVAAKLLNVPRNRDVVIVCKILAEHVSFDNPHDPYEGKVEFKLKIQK
Chain of Potassium-transporting ATPase (P19156 whole entry): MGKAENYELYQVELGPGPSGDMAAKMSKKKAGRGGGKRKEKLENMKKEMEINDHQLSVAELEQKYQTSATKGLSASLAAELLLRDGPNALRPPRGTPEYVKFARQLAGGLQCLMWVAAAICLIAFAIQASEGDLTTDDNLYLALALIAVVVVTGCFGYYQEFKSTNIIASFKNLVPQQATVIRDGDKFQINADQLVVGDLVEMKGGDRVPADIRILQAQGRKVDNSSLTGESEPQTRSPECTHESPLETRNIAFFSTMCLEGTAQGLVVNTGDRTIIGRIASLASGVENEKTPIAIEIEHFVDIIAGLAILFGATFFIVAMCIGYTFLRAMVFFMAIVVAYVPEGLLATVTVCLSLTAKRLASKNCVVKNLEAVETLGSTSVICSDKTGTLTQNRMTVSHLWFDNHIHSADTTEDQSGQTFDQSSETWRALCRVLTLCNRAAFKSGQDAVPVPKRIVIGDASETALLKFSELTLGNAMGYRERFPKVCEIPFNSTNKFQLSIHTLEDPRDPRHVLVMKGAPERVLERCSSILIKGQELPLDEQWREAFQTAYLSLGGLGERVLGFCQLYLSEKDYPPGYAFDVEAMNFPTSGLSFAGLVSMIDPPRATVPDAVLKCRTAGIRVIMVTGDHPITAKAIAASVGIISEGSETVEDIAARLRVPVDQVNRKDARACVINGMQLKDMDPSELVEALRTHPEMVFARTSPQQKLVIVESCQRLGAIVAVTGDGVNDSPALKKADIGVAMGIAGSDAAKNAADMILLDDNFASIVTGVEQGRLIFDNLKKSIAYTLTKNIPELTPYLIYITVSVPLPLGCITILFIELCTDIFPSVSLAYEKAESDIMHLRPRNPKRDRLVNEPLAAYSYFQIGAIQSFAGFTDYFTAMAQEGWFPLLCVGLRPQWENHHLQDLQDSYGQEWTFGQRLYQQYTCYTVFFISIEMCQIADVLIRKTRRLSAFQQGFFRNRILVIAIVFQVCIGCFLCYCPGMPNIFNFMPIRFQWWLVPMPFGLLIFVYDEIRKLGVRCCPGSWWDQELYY

Row | SMILES | IC50 [1] [nM] | other results
1 | Cc1cc(F)ccc1Nc1nc(N(C)c2ccccc2)c2cc(OCCCN(C)C)ccc2n1 | 1100 | –
2 | COc1cccc2c(Nc3ccccc3C)nc(NCc3ccco3)nc12 | 1900 | –
3 | COc1ccc(Nc2nc(N(C)c3ccccc3)c3ccccc3n2)c(C)c1 | 360 | –
4 | COc1cccc2c(Nc3ccccc3C)nc(N3CCCC3)nc12 | 30000 | inhibition [2]: 31%
5 | CNc1nc(Nc2ccccc2C)c2cccc(OC)c2n1 | 640 | inhibition [2]: 19%
6 | Cc1ccccc1Nc1ncnc2ccccc12 | – | Inhibition (Rattus norvegicus [4]): 9%; inhibition [5]: 28%
7 | COc1cccc2c(Nc3ccccc3C)nc(N(C)C)nc12 | 16000 | inhibition [2]: 37%
8 | COc1ccc2nc(Nc3ccccc3C)nc(N(C)c3ccccc3)c2c1 | 510 | inhibition [6]: 46%
9 | Cc1ccccc1Nc1nc(Nc2ccccc2C)c2ccccc2n1 | 600 | –
10 | Cc1ccccc1Nc1nc(N2CCCC2)nc2ccccc12 | 2260 | inhibition [2]: 17%
11 | COc1cccc2c(Nc3ccccc3C)nc(NCCc3ccccc3)nc12 | 3200 | –
12 | COc1cccc2c(Nc3ccccc3C)nc(N(C)c3ccccc3)nc12 | 590 | inhibition [2]: 37%
13 | Cc1ccccc1Nc1nc(Nc2ccccc2C)c2ccsc2n1 | – | inhibition [12]: 27%
14 | Cc1ccccc1Nc1nc(N)nc2ccccc12 | 1320 | ED50 (Rattus norvegicus [3]): 48 µmol/kg
15 | COc1cccc2c(N(C)c3ccccc3)nc(N)nc12 | 1200 | inhibition [2]: 13%
16 | Cc1cc(F)ccc1Nc1nc(N(C)c2ccccc2)c2cc(OCCCN3CCOCC3)ccc2n1 | 370 | inhibition [6]: 5%
17 | COc1cccc2c(Nc3ccccc3C)ncnc12 | 11600 | inhibition [2]: 30%
18 | CN(c1ccccc1)c1nc(N(C)c2ccccc2)c2sccc2n1 | 300 | –
19 | Cc1ccccc1Nc1nc(NCCc2ccccc2)nc2ccccc12 | 810 | inhibition [2]: 31%
20 | Cc1ccccc1Nc1nc(Nc2ccccc2)c2ccccc2n1 | 940 | –

More lines, in order of falling IC50 [1], values ahead:

Row | IC50 [1] [nM] | SMILES | other results
21 | 260 | Cc1ccccc1Nc1nc(N(C)c2ccccc2)c2cccc(O)c2n1 | –
22 | 250 | COc1ccc2nc(Nc3ccc(F)cc3C)nc(N(C)c3ccccc3)c2c1 | Inhibition (Rattus norvegicus [9]): 27%
23 | 180 | CNc1nc2c(C)cccc2c2c1CCN2c1ccccc1C | –
24 | 170 | Cc1cc(F)ccc1Nc1nc(N(C)c2ccccc2)c2cccc(O)c2n1 | –
25 | 140 | Cc1cc(F)ccc1Nc1nc(N(C)c2ccccc2)c2cccc(F)c2n1 | –
26 | 100 | Cc1cc(F)ccc1Nc1nc(N(C)c2ccccc2)c2cccc(OCCO)c2n1 | –
27 | 100 | COc1cccc2c(N(C)c3ccccc3C)nc(Nc3ccccc3C)nc12 | inhibition [6]: 93%
28 | 80 | COc1cccc2c(Nc3ccccc3C)nc(N)nc12 | inhibition in vivo at 1 µmol/kg (Canis familiaris [15]): 39%; ED50 (Rattus norvegicus [3]): 7.11 µmol/kg; Inhibition (Canis familiaris [8]): 0%
29 | 67 | CN(c1ccccc1)c1nc(N(C)c2ccccc2)c2ccccc2n1 | Inhibition (Canis familiaris [7]): 73%; ED50 (Rattus norvegicus [3]): 2.81 µmol/kg; Inhibition (Canis familiaris [8]): 2%
30 | 65 | CN(c1ccccc1)c1nc(Nc2ccccc2)nc2ccccc12 | ED50 (Rattus norvegicus [3]): 2.35 µmol/kg
31 | 50 | Cc1cc(F)ccc1Nc1nc(N(C)c2ccccc2)c2cccc(OCCCN3CCOCC3)c2n1 | inhibition [6]: 73%; Inhibition (Canis familiaris [13]): 0%
32 | 46 | Cc1ccccc1Nc1nc(N(C)c2ccccc2C)c2ccccc2n1 | inhibition [2]: 90%
33 | 28 | COc1ccc(N(C)c2nc(Nc3ccccc3C)[n+](C)c3ccccc23)cc1 | –
34 | 24 | Cc1ccccc1Nc1nc(N(C)c2ccccc2)c2cc(O)ccc2n1 | –
35 | 21 | Cc1ccccc1Nc1nc(N(C)c2ccccc2)c2cccc(OCCCN(C)C)c2n1 | inhibition [6]: 49%; Inhibition (Canis familiaris [13]): 25%; Inhibition (Canis familiaris [14]): 18%
36 | 19 | Cc1ccccc1Nc1nc(N(C)c2ccccc2)c2sccc2n1 | Inhibition (Rattus norvegicus [10]): 50%; Inhibition (Canis familiaris [11]): 84%; Inhibition (Canis familiaris [8]): 12%
